Experimental data from ChEMBL document CHEMBL1139421, “Synthesis and elastase-inhibiting activity of 2-pyridinyl-isothiazol-3(2H)-one 1,1-dioxides” (Bioorg Med Chem, 2008).

Tests used:
Cathepsin G = target: T1, Cathepsin G (Homo sapiens, UniProt P08311); assay: Inhibition of human cathepsin G
T1 sequence (P08311 whole entry): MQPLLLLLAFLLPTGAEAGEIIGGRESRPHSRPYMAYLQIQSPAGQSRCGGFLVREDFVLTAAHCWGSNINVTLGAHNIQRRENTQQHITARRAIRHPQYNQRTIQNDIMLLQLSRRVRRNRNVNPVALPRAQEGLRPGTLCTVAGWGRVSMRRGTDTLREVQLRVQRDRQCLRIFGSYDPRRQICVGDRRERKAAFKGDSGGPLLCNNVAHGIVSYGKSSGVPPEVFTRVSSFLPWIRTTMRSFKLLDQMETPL
In short: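 Human cathepsin G at 2.5 mU/ml final, 25 °C, in 20 mM Tris-HCl, 150 mM NaCl, pH 8.4. Suc-Ala-Ala-Pro-Phe-pNA at 500 µM final, with 1.5% DMSO; started with enzyme. Read at 405 nm over 10 min. IC50 from linear steady-state rate, duplicate determinations at 12.5 µM inhibitor, IC50 = [I]/(v0/v − 1).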

[1] = Inhibition of bovine trypsin; set-up: species or system Bos taurus
In short: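 Bovine pancreatic trypsin at 12.5 ng/ml final, 25 °C, in 20 mM Tris-HCl, 150 mM NaCl, pH 8.4. Substrate Suc-Ala-Ala-Pro-Arg-pNA at 200 µM final, with 6% DMSO. Started with enzyme; release of pNA read at 405 nm over 10 min. IC50 taken from linear steady-state turnover, duplicate determinations at inhibitor 25 and 50 µM.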

[2] = target: Angiotensin-converting enzyme (Homo sapiens, UniProt P12821); assay: Inhibition of human ACE
In short: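 Human ACE at 86.8 ng/ml final, 37 °C, in 50 mM Tris-HCl, 300 mM NaCl, pH 7.5. Enzyme was preincubated 10 min at 37 °C after dilution. FA-Phe-Gly-Gly at 3 mM final, with 3% DMSO. Absorbance decrease read at 352 nm over 20 min. IC50 from linear steady-state turnover.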

Neutrophil elastase = target: T2, Neutrophil elastase (Homo sapiens, UniProt P08246); assay: Inhibition of human leukocyte elastase
T2 sequence (P08246 whole entry): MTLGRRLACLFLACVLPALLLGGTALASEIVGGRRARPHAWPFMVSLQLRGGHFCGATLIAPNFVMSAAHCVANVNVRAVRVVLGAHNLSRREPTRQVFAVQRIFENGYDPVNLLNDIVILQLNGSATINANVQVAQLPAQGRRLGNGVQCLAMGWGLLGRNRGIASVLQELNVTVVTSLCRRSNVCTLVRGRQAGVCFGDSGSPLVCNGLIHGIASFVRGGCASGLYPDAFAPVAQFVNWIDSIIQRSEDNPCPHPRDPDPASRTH
In short: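 Human leukocyte elastase at 50 ng/ml final, 25 °C, in 50 mM sodium phosphate, 500 mM NaCl, pH 7.8. MeOSuc-Ala-Ala-Pro-Val-pNA at 100 µM final (1.9 Km), with 3.5% DMSO; started with enzyme. Read at 405 nm over 10 min. IC50 from linear steady-state rates: duplicate determinations at 25 and 50 µM, or five concentrations fitted nonlinearly.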

Acetylcholinesterase = Acetylcholinesterase (Homo sapiens, UniProt P22303); assay: Inhibition of acetylcholinesterase
In short: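 Acetylcholinesterase in 100 mM sodium phosphate, 100 mM NaCl, pH 7.3. Enzyme, DTNB and test compound (acetonitrile stocks, added acetonitrile) preincubated 15 min at 25 °C. Reaction started with acetylthiocholine; DTNB final 350 µM. Read at 412 nm, 25 °C. Progress curves followed 5 min and fitted by linear regression; IC50 derived from rates with and without inhibitor.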

Procathepsin L = Procathepsin L (Homo sapiens, UniProt P07711); assay: Inhibition of human cathepsin L
In short: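 Human cathepsin L at 4 ng/ml final, 37 °C, in 100 mM sodium phosphate pH 6.0, 100 mM NaCl, 5 mM EDTA, 0.01% Brij 35. Enzyme was activated 30 min at 37 °C with 5 mM DTT. Z-Phe-Arg-pNA at 100 µM final, with 3% DMSO; read at 405 nm over 10 min, with linear regression of progress curves.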

[3] = target: Bile salt-activated lipase (Bos taurus) (UniProt P30122); assay: Inhibition of cholesterol esterase
Chain of Bile salt-activated lipase (Bos taurus) (P30122 whole entry, looked up): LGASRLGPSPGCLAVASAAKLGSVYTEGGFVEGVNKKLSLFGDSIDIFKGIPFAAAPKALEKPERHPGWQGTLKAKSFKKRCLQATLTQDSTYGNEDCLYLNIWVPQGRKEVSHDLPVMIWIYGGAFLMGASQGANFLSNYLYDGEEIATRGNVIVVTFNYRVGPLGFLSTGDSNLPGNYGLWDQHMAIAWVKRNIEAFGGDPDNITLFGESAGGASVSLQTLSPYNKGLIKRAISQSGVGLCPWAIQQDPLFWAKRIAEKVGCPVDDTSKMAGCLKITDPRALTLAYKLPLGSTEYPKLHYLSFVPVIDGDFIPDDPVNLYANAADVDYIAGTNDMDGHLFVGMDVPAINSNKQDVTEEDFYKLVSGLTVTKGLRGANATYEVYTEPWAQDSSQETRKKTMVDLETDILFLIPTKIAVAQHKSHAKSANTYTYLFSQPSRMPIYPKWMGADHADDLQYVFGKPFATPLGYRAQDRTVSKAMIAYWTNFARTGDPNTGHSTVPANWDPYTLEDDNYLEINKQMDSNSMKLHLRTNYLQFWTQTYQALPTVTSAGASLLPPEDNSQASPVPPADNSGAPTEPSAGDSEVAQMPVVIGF

Chain of Acetylcholinesterase (P22303 whole entry): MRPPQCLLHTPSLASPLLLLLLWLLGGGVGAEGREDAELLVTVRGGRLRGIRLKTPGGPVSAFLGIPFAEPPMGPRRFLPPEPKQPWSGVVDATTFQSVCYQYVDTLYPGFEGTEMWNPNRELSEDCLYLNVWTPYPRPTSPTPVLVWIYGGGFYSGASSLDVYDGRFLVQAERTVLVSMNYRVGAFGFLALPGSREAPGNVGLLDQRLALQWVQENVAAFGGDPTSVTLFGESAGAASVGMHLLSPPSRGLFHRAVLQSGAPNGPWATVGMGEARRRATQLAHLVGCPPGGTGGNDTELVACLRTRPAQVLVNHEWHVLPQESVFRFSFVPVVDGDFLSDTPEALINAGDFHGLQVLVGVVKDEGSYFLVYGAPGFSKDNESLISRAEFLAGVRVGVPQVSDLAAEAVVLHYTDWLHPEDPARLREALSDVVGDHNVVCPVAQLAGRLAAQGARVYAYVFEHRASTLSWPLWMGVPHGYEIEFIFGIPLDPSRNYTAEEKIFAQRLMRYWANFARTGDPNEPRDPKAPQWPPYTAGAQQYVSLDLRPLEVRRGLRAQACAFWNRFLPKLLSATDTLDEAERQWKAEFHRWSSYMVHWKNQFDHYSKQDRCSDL
Chain of Procathepsin L (P07711 whole entry): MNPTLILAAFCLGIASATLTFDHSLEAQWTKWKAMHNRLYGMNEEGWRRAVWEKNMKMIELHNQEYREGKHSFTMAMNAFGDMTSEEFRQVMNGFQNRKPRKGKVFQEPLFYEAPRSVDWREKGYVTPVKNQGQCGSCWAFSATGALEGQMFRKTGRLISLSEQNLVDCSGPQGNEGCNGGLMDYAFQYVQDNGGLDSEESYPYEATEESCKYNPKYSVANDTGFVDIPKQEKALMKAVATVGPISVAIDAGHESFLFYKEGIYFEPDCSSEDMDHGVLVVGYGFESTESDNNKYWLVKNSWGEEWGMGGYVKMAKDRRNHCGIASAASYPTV
Chain of Angiotensin-converting enzyme (P12821 whole entry): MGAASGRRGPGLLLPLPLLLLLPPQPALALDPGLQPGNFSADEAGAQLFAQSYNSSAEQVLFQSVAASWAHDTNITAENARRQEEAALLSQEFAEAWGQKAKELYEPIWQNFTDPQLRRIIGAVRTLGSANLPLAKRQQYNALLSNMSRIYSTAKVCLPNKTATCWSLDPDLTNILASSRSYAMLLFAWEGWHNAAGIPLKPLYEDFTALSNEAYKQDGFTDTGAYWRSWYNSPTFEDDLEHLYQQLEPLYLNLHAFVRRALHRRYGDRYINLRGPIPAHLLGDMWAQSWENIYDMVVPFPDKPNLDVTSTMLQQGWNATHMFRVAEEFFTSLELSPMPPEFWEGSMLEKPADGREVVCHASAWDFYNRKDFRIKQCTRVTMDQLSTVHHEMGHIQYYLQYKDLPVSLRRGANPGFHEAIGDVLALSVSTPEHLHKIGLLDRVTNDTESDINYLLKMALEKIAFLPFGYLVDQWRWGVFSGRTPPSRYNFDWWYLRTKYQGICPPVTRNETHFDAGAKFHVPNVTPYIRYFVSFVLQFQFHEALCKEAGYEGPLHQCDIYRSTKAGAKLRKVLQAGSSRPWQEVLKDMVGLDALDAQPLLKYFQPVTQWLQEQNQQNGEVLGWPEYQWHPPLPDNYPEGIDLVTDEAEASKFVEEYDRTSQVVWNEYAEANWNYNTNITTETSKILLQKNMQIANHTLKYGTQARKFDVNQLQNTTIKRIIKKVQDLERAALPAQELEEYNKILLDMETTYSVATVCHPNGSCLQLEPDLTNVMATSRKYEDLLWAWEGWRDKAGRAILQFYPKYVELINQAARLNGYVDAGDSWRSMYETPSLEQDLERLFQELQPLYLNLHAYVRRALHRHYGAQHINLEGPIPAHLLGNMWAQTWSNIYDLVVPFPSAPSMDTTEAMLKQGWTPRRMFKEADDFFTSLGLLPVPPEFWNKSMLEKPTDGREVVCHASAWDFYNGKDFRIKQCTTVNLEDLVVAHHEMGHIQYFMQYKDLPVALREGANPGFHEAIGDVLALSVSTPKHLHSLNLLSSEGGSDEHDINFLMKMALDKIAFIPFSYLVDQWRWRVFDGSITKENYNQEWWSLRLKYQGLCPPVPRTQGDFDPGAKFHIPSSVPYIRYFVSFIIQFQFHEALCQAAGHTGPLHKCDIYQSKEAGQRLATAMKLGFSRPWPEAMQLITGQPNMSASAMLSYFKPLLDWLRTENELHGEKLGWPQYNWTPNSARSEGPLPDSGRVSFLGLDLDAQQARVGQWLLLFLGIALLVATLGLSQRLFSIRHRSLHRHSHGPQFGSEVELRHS

Row | SMILES | IC50 (Cathepsin G) [µM] | IC50 [1] [µM] | IC50 [2] [µM] | IC50 (Neutrophil elastase) [µM] | IC50 (Acetylcholinesterase) [µM] | IC50 (Procathepsin L) [µM] | IC50 [3] [µM] | Ki (Neutrophil elastase) [µM]
1 | O=C1C2=C(CCCC2)S(=O)(=O)N1c1cccc(Cl)n1 | > 100 | > 100 | > 100 | > 100 | > 100 | > 100 | > 100 | 
2 | O=C1C2=C(CCCC2)S(=O)(=O)N1c1ncc(F)cc1F | > 100 | > 100 | > 100 | > 100 | > 100 | > 100 | > 100 | 
3 | O=C1C2=C(CCCC2)S(=O)(=O)N1c1cccc(Br)n1 | > 100 | > 100 | > 100 | > 100 | > 100 | > 100 | > 100 | 
4 | CC1=C(C)S(=O)(=O)N(c2c(F)c(F)nc(F)c2F)C1=O | > 100 | > 100 | > 100 | > 100 | > 100 | > 100 | > 100 | 
5 | O=C1C2=C(CCCC2)S(=O)(=O)N1c1ccncc1.[O-][Cl+3]([O-])([O-])O | > 100 | > 100 | > 100 | > 100 | > 100 | > 100 | > 100 | 
6 | O=C1C2=C(CCCC2)S(=O)(=O)N1c1c(F)c(F)c(F)c(F)c1F | > 100 | > 100 | > 100 | > 100 | > 100 | > 100 | > 100 | 
7 | O=C1C2=C(CCCC2)S(=O)(=O)N1c1c(F)c(F)nc(F)c1F | > 100 | > 100 | > 100 | 3.1 | > 100 | > 100 | > 100 | 
8 | O=C1c2ccccc2S(=O)(=O)N1c1c(F)c(F)nc(F)c1F | 3.7 | 7.5 | > 100 | 0.081 | > 100 | > 100 | 11 | 0.028
9 | CC1=C(c2ccccc2)C(=O)N(c2c(F)c(F)nc(F)c2F)S1(=O)=O | > 100 | > 100 | > 100 | 33 | > 100 | > 100 | > 100 | 
